# Reference: ChEMBL document CHEMBL4229337, “Design, synthesis and biological evaluation of 1-hydroxy-2-phenyl-4-pyridyl-1H-imidazole derivatives as xanthine oxidase inhibitors” (Eur J Med Chem, 2018)
# Molecular target: T1, Xanthine dehydrogenase/oxidase (Bos taurus, UniProt P80457)
# Test: Inhibition of bovine xanthine oxidase assessed as reduction in uric acid formation using xanthine as substrate preincubated for 15 mins followed by substrate addition by spectrophotometric analysis
# Details: not given; call rule not given here
# In short: (§1)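 XO (15 U/L) in 0.1 M sodium pyrophosphate buffer pH 8.3 with 0.3 mM Na₂EDTA, preincubated 15 min with test compound; reaction started by adding 64 μM xanthine. Inhibition read as lowered uric acid concentration, in triplicate. Single-point screen at 10 µg/mL; compounds above 50% inhibition were then run over a wide concentration range to derive IC₅₀.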
# T1 sequence (P80457 whole entry): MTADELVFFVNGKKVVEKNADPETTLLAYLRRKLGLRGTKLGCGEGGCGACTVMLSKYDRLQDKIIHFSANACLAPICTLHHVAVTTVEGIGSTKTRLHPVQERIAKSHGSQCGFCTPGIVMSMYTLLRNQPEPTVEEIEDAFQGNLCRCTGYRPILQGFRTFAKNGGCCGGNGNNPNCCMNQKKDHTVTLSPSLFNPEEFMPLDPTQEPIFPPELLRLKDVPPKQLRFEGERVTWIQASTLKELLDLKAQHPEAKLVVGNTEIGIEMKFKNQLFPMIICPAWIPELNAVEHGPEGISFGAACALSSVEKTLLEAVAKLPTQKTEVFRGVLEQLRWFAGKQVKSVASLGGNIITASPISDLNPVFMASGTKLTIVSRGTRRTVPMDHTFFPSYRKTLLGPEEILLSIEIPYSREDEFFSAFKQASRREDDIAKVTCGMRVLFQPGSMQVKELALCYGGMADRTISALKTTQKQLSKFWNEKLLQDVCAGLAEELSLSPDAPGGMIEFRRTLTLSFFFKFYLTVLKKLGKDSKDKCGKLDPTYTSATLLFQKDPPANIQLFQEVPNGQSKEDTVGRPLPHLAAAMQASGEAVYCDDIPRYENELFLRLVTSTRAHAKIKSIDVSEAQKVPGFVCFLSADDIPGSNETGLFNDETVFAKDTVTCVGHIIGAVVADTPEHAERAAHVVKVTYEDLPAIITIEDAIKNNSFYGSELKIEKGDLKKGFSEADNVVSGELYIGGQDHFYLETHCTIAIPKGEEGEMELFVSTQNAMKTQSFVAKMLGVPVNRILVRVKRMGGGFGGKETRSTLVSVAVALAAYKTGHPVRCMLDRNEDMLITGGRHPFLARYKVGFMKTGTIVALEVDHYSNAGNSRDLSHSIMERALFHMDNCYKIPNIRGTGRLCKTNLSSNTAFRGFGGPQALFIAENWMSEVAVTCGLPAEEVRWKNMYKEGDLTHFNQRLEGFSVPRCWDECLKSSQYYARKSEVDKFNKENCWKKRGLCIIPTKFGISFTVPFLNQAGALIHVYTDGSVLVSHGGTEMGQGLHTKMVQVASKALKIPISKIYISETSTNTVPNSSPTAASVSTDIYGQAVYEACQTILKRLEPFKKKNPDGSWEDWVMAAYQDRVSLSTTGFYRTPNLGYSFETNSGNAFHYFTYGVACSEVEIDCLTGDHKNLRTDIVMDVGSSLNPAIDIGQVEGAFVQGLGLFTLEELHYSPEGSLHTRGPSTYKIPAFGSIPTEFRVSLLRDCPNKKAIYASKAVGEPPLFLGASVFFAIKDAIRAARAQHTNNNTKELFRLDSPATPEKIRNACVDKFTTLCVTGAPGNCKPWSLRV
Compound,pIC50,IC50
CCOC(=O)c1cc(-c2nnc(-c3ccnc(C)c3)[nH]2)ccc1OCC(C)C,7.7,
Cc1cc(-c2n[nH]c(-c3ccc(O)c(C#N)c3)n2)ccn1,7.37,
N#Cc1cc(-n2cc(-c3ccncc3)nn2)ccc1OC1CCCC1,5.17,
CCCCOc1ccc(-n2cc(-c3ccncc3)nn2)cc1C#N,4.68,
COCCOCCOc1ccc(-c2nc(-c3ccnc(C)c3)n[nH]2)cc1C#N,7.51,
Cc1cc(-c2n[nH]c(-c3ccc(OCCO)c(C#N)c3)n2)ccn1,7.4,
N#Cc1cc(-c2n[nH]c(-c3ccncc3)n2)ccn1 [TOPIROXOSTAT],,0.0048 µM
CC(C)COc1ccc(-c2nc(-c3cccnc3)n[nH]2)cc1[N+](=O)[O-],5.23,
COCCOCOc1ccc(-c2nc(-c3ccnc(C)c3)n[nH]2)cc1C#N,7.62,
Cc1cc(-c2nnc(-c3ccc(OCCOCCOCCCl)c(C#N)c3)[nH]2)ccn1,7.68,
CCCCOCCOCCOc1ccc(-c2nnc(-c3ccnc(C)c3)[nH]2)cc1C#N,7.59,
Cc1cc(-c2nc(-c3ccc(OCC(C)C)c([N+](=O)[O-])c3)n[nH]2)ccn1,8,
CC(C)COc1ccc(-c2nnc(-c3ccnc(Cl)c3)[nH]2)cc1[N+](=O)[O-],8,
N#Cc1cc(-n2cc(-c3ccncc3)nn2)ccc1OCc1ccccc1,4.35,
CCCCCOc1ccc(-n2cc(-c3ccncc3)nn2)cc1C#N,4.79,
Cc1cc(-c2n[nH]c(-c3ccc(OCC(C)C)c(C#N)c3)n2)ccn1,7.77,
COc1ccc(COc2ccc(-n3cc(-c4ccncc4)nn3)cc2C#N)cc1,4.63,
Cc1cc(-c2nnc(-c3ccc(OCC(=O)O)c(C#N)c3)[nH]2)ccn1,6.96,
Cc1cc(-c2n[nH]c(-c3ccc(OCC4COC(C)(C)O4)c(C#N)c3)n2)ccn1 (configuration not stated),7.22,
CC(C)Oc1ccc(-n2cc(-c3ccncc3)nn2)cc1C#N,4.6,
COCOc1ccc(-c2nc(-c3ccnc(C)c3)n[nH]2)cc1C#N,7.62,
CC(C)CCOc1ccc(-n2cc(-c3ccncc3)nn2)cc1C#N,5.09,
COCCOc1ccc(-c2nc(-c3ccnc(C)c3)n[nH]2)cc1C#N,7.19,

# The next lines start with the values.
pIC50,IC50,Compound
5.32,4.75 µM,CC(C)Oc1ccc(-c2nc(-c3ccncc3)cn2O)cc1C#N
4.99,10.3 µM,CC(C)COc1ccc(-c2nc(-c3cccnc3)cn2O)cc1C#N
4.81,15.4 µM,COc1ccc(-c2nc(-c3ccncc3)cn2O)cc1C#N
4.74,,CCC(C)Oc1ccc(-n2cc(-c3ccncc3)nn2)cc1C#N (configuration not stated)
6.19,0.64 µM,CC(C)CCOc1ccc(-c2nc(-c3ccncc3)cn2O)cc1C#N
5.02,9.62 µM,C=CCOc1ccc(-c2nc(-c3cccnc3)cn2O)cc1C#N
5.17,6.73 µM,CC(C)CCOc1ccc(-c2nc(-c3cccnc3)cn2O)cc1C#N
5.36,4.35 µM,CCC(C)Oc1ccc(-c2nc(-c3ccncc3)cn2O)cc1C#N (configuration not stated)

# Same assay, conditions: cattle
row,inhibition (INH),Compound
1,Dose-dependent effect,CC(C)CCOc1ccc(-c2nc(-c3ccncc3)cn2O)cc1C#N

# Molecular target: T1, Xanthine dehydrogenase/oxidase
# Test: Inhibition of bovine xanthine oxidase assessed as reduction in uric acid formation at 10 ug/ml using xanthine as substrate preincubated for 15 mins followed by substrate addition by spectrophotometric analysis
# Details: cattle
# In short: as §1
row,inhibition (INH),Compound
1,< 50%,COc1ccc(-c2nc(-c3cccnc3)cn2O)cc1C#N
2,< 50%,C=CCOc1ccc(-c2nc(-c3ccncc3)cn2O)cc1C#N
3,< 50%,CC(C)Oc1ccc(-c2nc(-c3cccnc3)cn2O)cc1C#N
4,< 50%,N#Cc1cccc(-c2nc(-c3ccncc3)cn2O)c1
5,< 50%,CC(C)COc1ccc(-c2nc(-c3ccncc3)cn2O)cc1C#N
6,< 50%,N#Cc1cccc(-c2nc(-c3cccnc3)cn2O)c1
7,< 50%,CCC(C)Oc1ccc(-c2nc(-c3cccnc3)cn2O)cc1C#N (configuration not stated)

# Molecular target: T1, Xanthine dehydrogenase/oxidase
# Test: Mixed-type inhibition of bovine xanthine oxidase assessed as reduction in uric acid formation using xanthine as substrate preincubated for 15 mins followed by substrate addition by spectrophotometry based Lineweaver-Burk plot analysis
# Details: cattle
row,inhibition (INH),Compound
1,Active,CC(C)CCOc1ccc(-c2nc(-c3ccncc3)cn2O)cc1C#N
